Source: ChEMBL document CHEMBL1121441, “Synthesis and properties of the sulfonyl analogues of 4(5)-aminoimidazole-5(4)-carboxamide, 4(5)-(formylamino)imidazole-5(4)-carboxamide, guanine, and xanthine” (J Med Chem, 1980)
The source made the active and inactive calls. No cut-off for these calls is given here.

Legend:
[1] = test system: L1210; experiment: Compound tested for inhibition of growth of L1210 cells in culture at 10e-4 M; NI = no inhibition; format: functional, cell-based; settings: Mus musculus
Method in brief: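 Murine L1210 leukemia cells were harvested in log phase and resuspended in RPMI 1640 with 10% fetal bovine serum at a starting density of 17.5×10^4 cells/mL. Analogue stock was 5×10⁻³ M in phosphate-buffered saline, pH 7.4, filter-sterilized, then serially diluted in medium. Final concentrations were 10⁻⁴ to 10⁻⁸ M. Cultures grew 72 h at 37 °C and were counted every 24 h by Coulter counter against untreated controls.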

[2] = Compound was tested for apparent dissociation constant at pH 9; format: ADME
Method in brief: (§1)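 pKa values were determined potentiometrically on 0.001 M solutions with a pH meter. For one analogue the values came from least-squares analysis with activity corrections. Measurement temperature was recorded with each value, and standard deviations were reported.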

[3] = Compound was tested for apparent dissociation constant at pH 14; format: ADME; method in brief: as §1
[4] = Compound was tested for apparent dissociation constant at pH 7; format: ADME; method in brief: as §1
[5] = Compound was tested for apparent dissociation constant at pH 13; format: ADME; method in brief: as §1
[6] = Compound was tested for apparent dissociation constant at pH 10; format: ADME; method in brief: as §1

For `NC1=NS(=O)(=O)c2nc[nH]c2N1`, the inhibition [1] was “inactive”, the pKa [2] was 6.84 and the pKa [3] was 11.6.
With `O=C1Nc2[nH]cnc2S(=O)(=O)N1` the pKa [4] was 2.55, the pKa [5] was 11 and the inhibition [1] was “inactive”. For the same compound, the pKa [6] was 8.99.
With `Nc1[nH]cnc1S(N)(=O)=O` the pKa [4] was 9.43 and the inhibition [1] was “inactive”.
For `NS(=O)(=O)c1[nH]cnc1NC=O`, the pKa [4] was 8.7 and the inhibition [1] was “inactive”.
